Source: PubChem (The Scripps Research Institute Molecular Screening Center)
In the library only some 0.55% were active in any assay of this set; here they are far more common.
OXTR potentiator: potentiates the human oxytocin receptor response; CHO-OTR cells, Fluo-8 calcium fluorescence, potentiator mode; 0% = oxytocin EC15, 100% = EC100; hit rate 0.061% among 320,000; P30559; activation, % at 3 µM;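 active means activation above that plate's cutoff, the mean activation of tested compounds plus 3 SD, cut at about 6.6% in these data, passing the limit was not always enough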;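 further: 100% uses oxytocin at 75 nM as the full agonist control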
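Measured by – Fluo-8 calcium dye fluorescence · Test system – human OTR in CHO cells · Dosing – one concentration, 3.0 µM compound · Controls – EC15 oxytocin alone as 0%, 75 nM oxytocin as 100% · Evaluation – normalized max/min fluorescence ratio, % activation · Timing – 6 min pre-incubation, 100 s read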
V1R ag counter: V1a receptor agonism, counter-screen for OXTR agonists | hit rate 0.25% among 320,000 | activation, % at 3 µM | CHO-V1R cells, Fluo-8 calcium fluorescence, agonist mode; 0% DMSO, 100% 3 nM vasopressin | AID 2797;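 active means activation above the mean activation of all tested compounds plus 3 SD, per screening run, cut at about 20% in these data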;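 further: signal is peak over basal fluorescence ratio across a 100 second FLIPR read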
Target sequence (P37288 whole entry, looked up): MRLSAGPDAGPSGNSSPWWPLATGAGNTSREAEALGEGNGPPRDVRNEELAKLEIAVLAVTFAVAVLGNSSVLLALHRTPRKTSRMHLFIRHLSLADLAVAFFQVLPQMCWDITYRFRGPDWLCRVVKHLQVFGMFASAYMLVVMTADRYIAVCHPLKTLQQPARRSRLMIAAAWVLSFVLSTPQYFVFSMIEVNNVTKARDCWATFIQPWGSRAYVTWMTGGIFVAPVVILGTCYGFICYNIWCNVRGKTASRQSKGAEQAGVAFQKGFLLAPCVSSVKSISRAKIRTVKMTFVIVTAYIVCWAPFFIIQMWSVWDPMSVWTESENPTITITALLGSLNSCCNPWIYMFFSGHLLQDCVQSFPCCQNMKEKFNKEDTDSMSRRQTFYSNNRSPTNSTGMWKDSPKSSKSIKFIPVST
TRPN1 ag: agonists of zebrafish TRPN1 channel; HEK293 zebrafish TRPN1-YFP, Fluo-8 calcium fluorescence; 100% = response to 87 µM carbachol; activation, % at 3 µM; hit rate 0.18% among 220,000; AID 1424;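 active means activation above its plate's cutoff, the mean activation of test wells on that plate plus 3 SD, cut at about 19% in these data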;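 further: 0% = DMSO alone and 100% = 87 µM carbachol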
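Assay system: Zebrafish TRPN1-YFP in HEK293 cells | Incubation: Dye loading 1 h at 37 °C, then 30 min room temperature | Measured by: Kinetic Fluo-8 fluorescence, ex 470-495, em 515-575 nm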
OXTR agonist: human OXTR agonism; AID 2435; activation, % at 3 µM; CHO-OTR cells, Fluo-8 calcium fluorescence; normalized: DMSO 0%, oxytocin 100%; hit rate 0.32% among 320,000;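 active means activation above the mean of all tested compounds plus 3 SD, cutoff set per screening run, cut at about 20% in these data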;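 further: peak over basal fluorescence ratio from a 100 s FLIPR kinetic read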
TRPML3 ag: agonists of human TRPML3 channel | Q8TDD5 | HEK293 TRPML3-YFP, Fluo-8 calcium fluorescence; 100% = the carbachol control signal | activation, % at 3 µM | hit rate 0.29% among 220,000;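 active means activation above its plate's cutoff, the mean activation of the plate's test wells plus 3 SD, cut at about 12% in these data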;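 further: 0% = DMSO only wells and 100% = carbachol wells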
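Test system – HEK293 line with stable expression of human TRPML3-YFP channel · Control set – carbachol 87 µM final as high control (100%), DMSO as low control (0%) · Signal – Fluo-8 calcium dye fluorescence, ex 470-495, em 515-575 nm · Incubation – 1-h 37 °C dye load, 5-s basal, 120-s post-compound reads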
* marks the source's active call; other numbers are inactive results; / = no result given.

SMILES	OXTR potentiator	V1R ag counter	TRPN1 ag	OXTR agonist	TRPML3 ag
N#CCSc1ccc2nc(-c3ccccc3)cn2n1	-15.8	-0.2	/	-1.0	/
COc1ccccc1Nc1nc(-c2ccccc2)nc2ccccc12	-6.9	0.5	0.8	-1.6	1.1
O=C(c1ccccc1NS(=O)(=O)c1ccc(F)cc1F)N1CCCCC1	-2.2	-0.1	/	0.8	/
O=c1ccc2[n+]([O-])c3ccc(O)cc3oc-2c1	/	/	48.1*	/	26.9*
CCOc1ccc(-c2c(C(=O)N/N=C/c3ccc(C)o3)nnn2-c2nonc2N)cc1	-19.4	1.2	/	1.9	/
COc1ccc(N2CCN(CCNC(=O)Nc3ccc(C)c(Cl)c3)CC2)cc1	-18.8	11.7	/	18.4	/
O=C(Nc1cc2cc([N+](=O)[O-])ccc2oc1=O)c1cccs1	-3.0	3.7	1.1	1.2	0.7
Cc1ccc(NS(=O)(=O)c2ccc(C(=O)N3CCC3)cc2)cc1	-12.9	5.8	/	4.2	/
CCN1/C(=C/c2ccc3cc(C)ccc3[n+]2CC)Sc2cc(C)c(C)cc21	/	/	49.0*	/	20.3*
COc1cccc(-c2c(C(=O)N/N=C/c3cccs3)nnn2-c2nonc2N)c1	-8.3	28.1*	/	21.4*	/
N#CCCn1ncn(-c2ccccc2)c1=S	-9.5	-0.2	0.4	1.3	-0.1
COc1ccc(C2SCCN2C(=S)Nc2cccc(C(F)(F)F)c2)cc1 (centres undefined)	-14.2	22.0*	6.2	39.0*	2.6
OCCCc1nc2n(n1)C(c1cccs1)C=C(c1ccccc1)N2 (centres undefined)	-11.8	50.4*	0.2	82.4*	-0.3
N#C/C(=C/c1ccc(N2CCOCC2)o1)C(=O)Nc1ccccc1	/	/	71.6*	/	36.2*
O=C(O)/C=C/c1ccc([N+](=O)[O-])o1	-3.8	4.2	4.2	1.9	1.9
Cn1cc([N+](=O)[O-])c(C(=O)Nc2nc(-c3ccc(Cl)cc3)cs2)n1	-19.4	35.9*	2.1	31.8*	1.1
C=C1/C=C(\C)[C@](C)(O)C[C@H](O)CC(=O)[C@H](O)[C@@H](O)[C@H](C)C[C@H](C)OC(=O)/C(C)=C/CC/C=C/[C@@H]2O[C@H]2C[C@H](C)C1	-6.9	-0.1	/	0.0	/
Cc1cccc(CSC(=N)N)c1	-9.9	1.8	0.6	-0.4	0.3
O=C1c2ccccc2S(=O)(=O)c2cc(C(=O)N(c3ccccn3)c3ccccn3)ccc21	-11.0	89.3*	35.1*	87.7*	75.5*
CCC(C)(C(=O)NC1CCCC1)N(Cc1cccs1)C(=O)Cc1cccs1 (centres undefined)	-12.1	-0.3	-0.9	-1.6	0.7
O=C(Nc1cccc(-c2ccc(F)cc2)c1)C1CCCN(C(=O)c2cscn2)C1 (centres undefined)	-8.1	4.4	/	8.7	/
O=C(Oc1cc(=O)n2ccccc2n1)c1ccccc1	-5.8	0.1	-0.6	-0.2	1.3
CN1/C(=C\C=C2/SC(=S)N(CC(=O)O)C2=O)C(C)(C)c2ccccc21	-16.9	148.2*	41.4*	110.6*	12.1*
Nc1ccc(-c2c3ccc(=O)cc-3oc3cc(O)ccc23)c(C(=O)O)c1	-12.7	206.5*	/	167.5*	/
CN(Cc1ccccc1)c1nc2nonc2nc1N1CCCC(CN2CCCC2=O)C1 (centres undefined)	4.5	0.1	-0.6	1.0	0.8
SMILES	OXTR potentiator	V1R ag counter	TRPN1 ag	OXTR agonist	TRPML3 ag
CCCN1C=CC(=C/C=C(\C#N)C(=O)OCC)C=C1	-14.8	49.0*	19.2*	61.8*	15.4*
CCOC(=O)/C(=C\C=C1/Sc2ccccc2N1CC)C(C)=O	-12.1	40.4*	29.9*	59.6*	19.9*
COc1cc(CN2C(=O)C(NC(=O)c3ccco3)(C(F)(F)F)C3=C2CC(C)(C)CC3=O)cc(OC)c1 (centres undefined)	4.8	-0.5	-1.2	-1.1	-0.4
O=C(Nc1cccc(Cl)c1)Nc1csc([N+](=O)[O-])c1	-7.7	7.8	19.0*	16.6	11.6*
O=C(Nc1ccccn1)c1ccc2c(c1)S(=O)(=O)c1ccccc1C2=O	-5.7	0.4	1.6	2.3	0.9
COc1cc(NC(=O)NCCN2CCN(c3ccc(Cl)cc3)CC2)ccc1C	-20.1	34.7*	0.2	21.7*	0.8
CC(NC(=O)Nc1nnc(C(F)(F)F)s1)(C(F)(F)F)C(F)(F)F	-10.5	9.0	25.8*	13.7	21.2*
Cc1c(NC(=O)C(C)c2ccc(CC(C)C)cc2)c(=O)n(-c2ccccc2)n1C (centres undefined)	-19.5	0.0	0.2	-2.0	0.2
O=C(/C=C/c1ccc(N2CCC(c3ccccc3)=N2)cc1)c1ccccc1	-14.7	107.8*	14.2	74.9*	4.3
Cc1nn(Cc2ccc(C(=O)Nc3ccc(Br)c4cccnc34)o2)c(C)c1Br	/	/	-1.6	/	1.1
